Assay results pooled from the literature.
Technique: competition with immobilised ligand
JAK2 JH1: Tyrosine-protein kinase JAK2, JH1 (JAK2, Homo sapiens, UniProt O60674)
JAK2: Tyrosine-protein kinase JAK2 (JAK2, Homo sapiens, UniProt O60674)

Structure (SMILES)	target	read-out	concentration	remaining binding
Cc1cnn2ncc(-c3ccnc(N(C)C)n3)c2c1	JAK2 JH1	cell-free assay	1 µM	93%
CCN1CCN(Cc2ccc(C(=O)Nc3ccc(C)c(Oc4ccc5c(c4)CC(=O)N5)c3)cc2C(F)(F)F)CC1	JAK2 JH1	binding	1 µM	91%
Nc1ncc2c(n1)-c1c([nH]c3ccc(C#CC4CC4)cc13)CCCC2	JAK2 JH1	binding	1 µM	80%
COc1cnc(Nc2cccc(S(N)(=O)=O)c2)nc1N1CCN(c2ccccc2)C(=O)C1	JAK2 JH1	binding	1 µM	6.1%
Cn1nc(C(F)(F)F)cc1-c1cnc(N2CCc3cc(S(=O)(=O)Nc4c(F)cc(Cl)cc4F)cc(N4CCCC4=O)c32)nc1	JAK2 JH1	cell-free assay	1 µM	82%
O=C(c1ccc(Nc2nccc(-c3cc4ccccc4s3)n2)cc1)N1CCC(N2CCCC2)CC1	JAK2 JH1	binding	1 µM	0.1%
O=C(NS(=O)(=O)c1ccc(NCC2CCOCC2)c([N+](=O)[O-])c1)c1ccc(N2CCN(Cc3ccc(C(F)(F)F)cc3-c3ccc(Cl)cc3)CC2)cc1Oc1cnc2[nH]ccc2c1	JAK2 JH1	cell-free assay	1 µM	90%
O=C(c1ccc(Nc2ncc(Cl)c(-c3ccc(Cl)s3)n2)cc1)N1CCC(N2CCCC2)CC1	JAK2 JH1	binding	1 µM	1.3%
C[C@H](c1cccc(C#N)c1)n1cc(Cl)cc(C(N)=O)c1=N	JAK2 JH1	cell-free assay	1 µM	100%
COc1cnc(Nc2cccc(S(N)(=O)=O)c2)nc1N1CCN(c2ccccc2)CC1	JAK2 JH1	binding	1 µM	14%
CN(C)c1nccc(-c2cnn3ncccc23)n1	JAK2 JH1	cell-free assay	1 µM	49%
CNC(=O)Nc1ccc2c(c1)[C@@]1(CC2)OC(=O)N(CC(=O)N(Cc2ccc(F)cc2)[C@@H](C)C(F)(F)F)C1=O	JAK2 JH1	cell-free assay	1 µM	100%
Cc1cnc(Nc2ccc(C(=O)N3CCC(N4CCCC4)CC3)cc2)nc1-c1cc2ccccc2s1	JAK2 JH1	binding	1 µM	0%
CC(C)(C)c1ccc(-c2nc(CBr)nn2-c2cccc(O)c2)cc1	JAK2	cell-free assay	10 µM	67%
O=C(Nc1c[nH]nc1C(=O)NC1CCNCC1)c1cc(F)cc(F)c1	JAK2 JH1	binding	1 µM	100%
CS(=O)(=O)N1CCCC(NC(=O)[C@H](CCC2CCCCC2)NC(=O)c2ccc(CNC(=O)c3cnc4ccccn34)cc2)C1 (stereo partly drawn)	JAK2 JH1	cell-free assay	0.1 µM	100%
C[C@@H]1CN(c2ccc3ncc(-c4ccc5[nH]nc(C6CC6)c5c4)n3n2)C[C@H](C)O1	JAK2	binding	0.5 µM	87%
CN(CCCC(F)(F)F)c1nccc(-c2cnn3ncccc23)n1	JAK2 JH1	cell-free assay	1 µM	94%
